Reference: ChEMBL document CHEMBL2086252, “Syntheses and evaluation of anticonvulsant activity of novel branched alkyl carbamates” (J Med Chem, 2012)
Active and inactive are the calls of the source. No cut-off for these calls is given here.

Tests used:
Rattus norvegicus [1] = assay: Neurotoxicity in pilocarpine-induced status epilepticus Sprague-Dawley albino rat model assessed as minimal motor impairment at 300 mg/kg, ip after 1 hr by rotarod test; type: toxicity, organism-based; design: dose 300 mg/kg, route intraperitoneal; conditions: in vivo
How it was run: (§1)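 Rat pilocarpine status epilepticus model: test carbamate given at 0 or 30 min after the first observed Racine stage 3 motor seizure, which marks SE onset. Neurotoxicity was scored within the same model.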

Mus musculus [2] = assay: Neurotoxicity in albino CF1 mouse assessed as minimal motor impairment at 300 mg/kg, ip after 0.5 hrs by rotarod test; type: toxicity, organism-based; design: dose 300 mg/kg, route intraperitoneal; conditions: in vivo
How it was run: (§2)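 Mice dosed ip at 30, 100 or 300 mg/kg, then tested 0.5 h and 4 h after administration in the MES or scMet test. Protection was recorded as animals protected over animals tested. Neurotoxicity was recorded as motor impairment or sedation, as animals affected over animals tested.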

Mus musculus [3] = assay: Anticonvulsant activity in albino CF1 mouse assessed as protection against maximal electroshock-induced seizures at 300 mg/kg, ip after 4 hrs; type: functional, organism-based; design: dose 300 mg/kg; how it was run: as §2
Rattus norvegicus [4] = assay: Neurotoxicity in pilocarpine-induced status epilepticus Sprague-Dawley albino rat model assessed as minimal motor impairment at 100 mg/kg, ip after 0.5 hrs by rotarod test; type: toxicity, organism-based; design: dose 100 mg/kg, route intraperitoneal; conditions: in vivo
Rattus norvegicus [5] = assay: Neurotoxicity in pilocarpine-induced status epilepticus Sprague-Dawley albino rat model assessed as minimal motor impairment at 30 mg/kg, ip after 2 hrs by rotarod test; type: toxicity, organism-based; design: dose 30 mg/kg, route intraperitoneal; conditions: in vivo; how it was run: as §1
Rattus norvegicus [6] = assay: Neurotoxicity in pilocarpine-induced status epilepticus Sprague-Dawley albino rat model assessed as minimal motor impairment at 30 mg/kg, ip after 1 hr by rotarod test; type: toxicity, organism-based; design: dose 30 mg/kg, route intraperitoneal; conditions: in vivo; how it was run: as §1
Rattus norvegicus [7] = assay: Neurotoxicity in pilocarpine-induced status epilepticus Sprague-Dawley albino rat model assessed as minimal motor impairment at 300 mg/kg, ip after 0.25 hr by rotarod test; type: toxicity, organism-based; design: dose 300 mg/kg, route intraperitoneal; conditions: in vivo; how it was run: as §1
Rattus norvegicus [8] = assay: Neurotoxicity in pilocarpine-induced status epilepticus Sprague-Dawley albino rat model assessed as minimal motor impairment at 30 mg/kg, ip after 0.5 hrs by rotarod test; type: toxicity, organism-based; design: dose 30 mg/kg, route intraperitoneal; conditions: in vivo; how it was run: as §1
Rattus norvegicus [9] = assay: Neurotoxicity in pilocarpine-induced status epilepticus Sprague-Dawley albino rat model assessed as minimal motor impairment at 300 mg/kg, ip after 0.5 hrs by rotarod test; type: toxicity, organism-based; design: dose 300 mg/kg, route intraperitoneal; conditions: in vivo; how it was run: as §1
Rattus norvegicus [10] = assay: Anticonvulsant activity in Sprague-Dawley albino rat assessed as protection against maximal electroshock-induced seizures at 30 mg/kg, po after 2 hrs; type: functional, organism-based; design: dose 30 mg/kg
How it was run: (§3)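 Rats dosed orally. Anti-MES protection was scored as animals protected over animals tested at each time after dosing. Neurotoxicity was scored as motor impairment or sedation, as animals affected over animals tested.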

Rattus norvegicus [11] = assay: Neurotoxicity in pilocarpine-induced status epilepticus Sprague-Dawley albino rat model assessed as minimal motor impairment at 30 mg/kg, ip after 0.25 hr by rotarod test; type: toxicity, organism-based; design: dose 30 mg/kg, route intraperitoneal; conditions: in vivo; how it was run: as §1
Mus musculus [12] = assay: Neurotoxicity in albino CF1 mouse assessed as minimal motor impairment at 30 mg/kg, ip after 0.5 hrs by rotarod test; type: toxicity, organism-based; design: dose 30 mg/kg, route intraperitoneal; conditions: in vivo; how it was run: as §2
Rattus norvegicus [13] = assay: Neurotoxicity in pilocarpine-induced status epilepticus Sprague-Dawley albino rat model assessed as minimal motor impairment at 100 mg/kg, ip after 4 hrs by rotarod test; type: toxicity, organism-based; design: dose 100 mg/kg, route intraperitoneal; conditions: in vivo
Mus musculus [14] = assay: Anticonvulsant activity in albino CF1 mouse assessed as protection against subcutaneous metrazol-induced seizures at 300 mg/kg, ip after 0.5 hrs; type: functional, organism-based; design: dose 300 mg/kg; how it was run: as §2
Rattus norvegicus [15] = assay: Neurotoxicity in pilocarpine-induced status epilepticus Sprague-Dawley albino rat model assessed as minimal motor impairment at 65 mg/kg, ip after 0.5 hrs by rotarod test; type: toxicity, organism-based; design: dose 65 mg/kg, route intraperitoneal; conditions: in vivo; how it was run: as §1
Mus musculus [16] = assay: Neurotoxicity in albino CF1 mouse assessed as minimal motor impairment at 300 mg/kg, ip after 4 hrs by rotarod test; type: toxicity, organism-based; design: dose 300 mg/kg, route intraperitoneal; conditions: in vivo; how it was run: as §2
Rattus norvegicus [17] = assay: Neurotoxicity in pilocarpine-induced status epilepticus Sprague-Dawley albino rat model assessed as minimal motor impairment at 100 mg/kg, ip after 0.25 hr by rotarod test; type: toxicity, organism-based; design: dose 100 mg/kg, route intraperitoneal; conditions: in vivo
Rattus norvegicus [18] = assay: Neurotoxicity in Sprague-Dawley albino rat assessed as minimal motor impairment at 30 mg/kg, po by rotarod test; type: toxicity, organism-based; design: dose 30 mg/kg, route oral; conditions: in vivo; how it was run: as §3
Rattus norvegicus [19] = assay: Neurotoxicity in pilocarpine-induced status epilepticus Sprague-Dawley albino rat model assessed as minimal motor impairment at 300 mg/kg, ip after 2 hrs by rotarod test; type: toxicity, organism-based; design: dose 300 mg/kg, route intraperitoneal; conditions: in vivo; how it was run: as §1
Rattus norvegicus [20] = assay: Neurotoxicity in pilocarpine-induced status epilepticus Sprague-Dawley albino rat model assessed as minimal motor impairment at 100 mg/kg, ip after 2 hrs by rotarod test; type: toxicity, organism-based; design: dose 100 mg/kg, route intraperitoneal; conditions: in vivo
Mus musculus [21] = assay: Anticonvulsant activity in albino CF1 mouse assessed as protection against subcutaneous metrazol-induced seizures at 30 mg/kg, ip after 4 hrs; type: functional, organism-based; design: dose 30 mg/kg; how it was run: as §2
Rattus norvegicus [22] = assay: Anticonvulsant activity in Sprague-Dawley albino rat assessed as protection against maximal electroshock-induced seizures at 30 mg/kg, po after 15 mins; type: functional, organism-based; design: dose 30 mg/kg; how it was run: as §3
Rattus norvegicus [23] = assay: Anticonvulsant activity in Sprague-Dawley albino rat assessed as protection against maximal electroshock-induced seizures at 30 mg/kg, po after 4 hrs; type: functional, organism-based; design: dose 30 mg/kg; how it was run: as §3
Mus musculus [24] = assay: Anticonvulsant activity in albino CF1 mouse assessed as protection against maximal electroshock-induced seizures at 30 mg/kg, ip after 4 hrs; type: functional, organism-based; design: dose 30 mg/kg; how it was run: as §2
Mus musculus [25] = assay: Neurotoxicity in albino CF1 mouse assessed as minimal motor impairment at 100 mg/kg, ip after 4 hrs by rotarod test; type: toxicity, organism-based; design: dose 100 mg/kg, route intraperitoneal; conditions: in vivo; how it was run: as §2
Mus musculus [26] = assay: Anticonvulsant activity in albino CF1 mouse assessed as protection against maximal electroshock-induced seizures at 30 mg/kg, ip after 0.5 hrs; type: functional, organism-based; design: dose 30 mg/kg; how it was run: as §2
Rattus norvegicus [27] = assay: Anticonvulsant activity in Sprague-Dawley albino rat assessed as protection against pilocarpine-induced status epilepticus at 65 mg/kg, ip; type: functional, organism-based; design: dose 65 mg/kg
How it was run: (§4)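 Pilocarpine status epilepticus model in rats. Number and severity of convulsive seizures were observed behaviourally.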

Rattus norvegicus [28] = assay: Anticonvulsant activity in ip dosed Sprague-Dawley albino rat assessed as protection against pilocarpine-induced status epilepticus after 0.5 hrs; type: functional; how it was run: as §4
Mus musculus [29] = assay: Anticonvulsant activity in albino CF1 mouse assessed as protection against maximal electroshock-induced seizures at 100 mg/kg, ip after 0.5 hrs; type: functional, organism-based; design: dose 100 mg/kg; how it was run: as §2
Mus musculus [30] = assay: Anticonvulsant activity in albino CF1 mouse assessed as protection against maximal electroshock-induced seizures at 300 mg/kg, ip after 0.5 hrs; type: functional, organism-based; design: dose 300 mg/kg; how it was run: as §2
Mus musculus [31] = assay: Neurotoxicity in albino CF1 mouse assessed as minimal motor impairment at 100 mg/kg, ip after 0.5 hrs by rotarod test; type: toxicity, organism-based; design: dose 100 mg/kg, route intraperitoneal; conditions: in vivo; how it was run: as §2
Mus musculus [32] = assay: Anticonvulsant activity in albino CF1 mouse assessed as protection against maximal electroshock-induced seizures at 100 mg/kg, ip after 4 hrs; type: functional, organism-based; design: dose 100 mg/kg; how it was run: as §2
Rattus norvegicus [33] = assay: Neurotoxicity in pilocarpine-induced status epilepticus Sprague-Dawley albino rat model assessed as minimal motor impairment at 30 mg/kg, ip after 4 hrs by rotarod test; type: toxicity, organism-based; design: dose 30 mg/kg, route intraperitoneal; conditions: in vivo; how it was run: as §1
Mus musculus [34] = assay: Anticonvulsant activity in albino CF1 mouse assessed as protection against subcutaneous metrazol-induced seizures at 30 mg/kg, ip after 0.5 hrs; type: functional, organism-based; design: dose 30 mg/kg; how it was run: as §2
Mus musculus [35] = assay: Neurotoxicity in albino CF1 mouse assessed as minimal motor impairment at 30 mg/kg, ip after 4 hrs by rotarod test; type: toxicity, organism-based; design: dose 30 mg/kg, route intraperitoneal; conditions: in vivo; how it was run: as §2
Mus musculus [36] = assay: Anticonvulsant activity in albino CF1 mouse assessed as protection against subcutaneous metrazol-induced seizures at 300 mg/kg, ip after 4 hrs; type: functional, organism-based; design: dose 300 mg/kg; how it was run: as §2
Rattus norvegicus [37] = assay: Neurotoxicity in pilocarpine-induced status epilepticus Sprague-Dawley albino rat model assessed as minimal motor impairment at 300 mg/kg, ip after 4 hrs by rotarod test; type: toxicity, organism-based; design: dose 300 mg/kg, route intraperitoneal; conditions: in vivo; how it was run: as §1
Mus musculus [38] = assay: Anticonvulsant activity in albino CF1 mouse assessed as protection against subcutaneous metrazol-induced seizures at 100 mg/kg, ip after 0.5 hrs; type: functional, organism-based; design: dose 100 mg/kg; how it was run: as §2
Rattus norvegicus [39] = assay: Neurotoxicity in pilocarpine-induced status epilepticus Sprague-Dawley albino rat model assessed as minimal motor impairment at 100 mg/kg, ip after 1 hr by rotarod test; type: toxicity, organism-based; design: dose 100 mg/kg, route intraperitoneal; conditions: in vivo
Mus musculus [40] = assay: Anticonvulsant activity in albino CF1 mouse assessed as protection against subcutaneous metrazol-induced seizures at 100 mg/kg, ip after 4 hrs; type: functional, organism-based; design: dose 100 mg/kg; how it was run: as §2

For `CCCC(COC(N)=O)C(C)C` (racemic), the Activity (Rattus norvegicus [1]) was “Toxic”, the Activity (Mus musculus [2]) was “Toxic” and the Activity (Mus musculus [3]) was “inactive”. For the same molecule, the Activity (Rattus norvegicus [4]) was “Toxic”, the Activity (Rattus norvegicus [5]) was “Non-toxic” and the Activity (Rattus norvegicus [6]) was “Non-toxic”. The Activity (Rattus norvegicus [7]) was “Toxic”, the Activity (Rattus norvegicus [8]) was “Non-toxic” and the Activity (Rattus norvegicus [9]) was “Toxic”. For the same molecule, the Activity (Rattus norvegicus [10]) was “inactive”, the Activity (Rattus norvegicus [11]) was “Non-toxic” and the Activity (Mus musculus [12]) was “Non-toxic”. The Activity (Rattus norvegicus [13]) was “Non-toxic”, the Activity (Mus musculus [14]) was “Active” and the Activity (Rattus norvegicus [15]) was “Non-toxic”. The Activity (Mus musculus [16]) was “Non-toxic”, the Activity (Rattus norvegicus [17]) was “Toxic” and the Activity (Rattus norvegicus [18]) was “Non-toxic”. The Activity (Rattus norvegicus [19]) was “Toxic”, the Activity (Rattus norvegicus [20]) was “Non-toxic” and the Activity (Mus musculus [21]) was “inactive”. The Activity (Rattus norvegicus [22]) was “inactive”, the Activity (Rattus norvegicus [23]) was “inactive” and the Activity (Mus musculus [24]) was “inactive”. The Activity (Mus musculus [25]) was “Non-toxic”, the Activity (Mus musculus [26]) was “inactive” and the Activity (Rattus norvegicus [27]) was “Active”. The ED50 (Rattus norvegicus [28]) was 107 mg/kg, the ED97 (Rattus norvegicus [28]) was 151 mg/kg and the Activity (Mus musculus [29]) was “Active”. The Activity (Mus musculus [30]) was “Active”, the Activity (Mus musculus [31]) was “Non-toxic” and the Activity (Mus musculus [32]) was “inactive”. For the same molecule, the Activity (Rattus norvegicus [33]) was “Non-toxic”, the Activity (Mus musculus [34]) was “inactive” and the Activity (Mus musculus [35]) was “Non-toxic”. For the same molecule, the Activity (Mus musculus [36]) was “inactive”, the Activity (Rattus norvegicus [37]) was “Toxic” and the Activity (Mus musculus [38]) was “inactive”. For the same molecule, the Activity (Rattus norvegicus [39]) was “Toxic” and the Activity (Mus musculus [40]) was “inactive”.
